# Where “and” joins values, the source holds several entries; their conditions need not be identical. Equal entries are not always repeated.
# Key:
# [1] = tested on: microtubules; format: biochemical; settings: for Effect on microtubule acetylation by TAT: saturating concentration of MAP
# [2] = tested on: microtubules; test: Single-molecule TIRF of TAT-GFP scanning on microtubules; format: binding; settings: for Effect on TAT-GFP microtubule scanning: saturating concentration of MAP
# [3] = tested on: microtubules; test: Immunofluorescence of acetylation distribution on microtubules; format: biochemical; settings: taxol stabilized microtubules; antibody specific for acetylated tubulin; Figure 4
# Outline: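 Recombinant TAT acetylated taxol-stabilized microtubules in vitro. Excess enzyme was used at a 10:1 TAT:tubulin molar ratio and sampled over a time course. Marks were detected by immunofluorescence. Line-scans were taken along microtubules in the acetylated-tubulin channel. End analysis at 15 s averaged 25 line-scans from the tip to 5 µm inward.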
# [4] = tested on: TAT; settings: ref Friedmann et al., 2012; cited from earlier work
# [5] = molecular target: microtubules; test: TAT binding to microtubules in sedimentation assays; settings: read-out: Kd for microtubules, Figure S3B and C
# [6] = tested on: unpolymerized tubulin; test: TAT-tubulin complex formation by analytical ultracentrifugation; format: binding; settings: TAT concentrations as high as 40 µM
# [7] = tested on: tubulin polymers; test: TAT activity with tubulin polymers of diverse geometries; format: biochemical; settings: Figure 3A, N≥3
# Outline: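 Microtubule substrate was stabilized with 20 µM taxol. Negative-stain EM confirmed dolastatin-10 rings, Zn sheets and microtubules under the reaction conditions. Values are means ± S.E.M. (N≥3), compared by t-test.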
# [8] = tested on: tubulin; test: Tubulin acetylation assay; format: biochemical
# [9] = tested on: dolastatin-induced tubulin rings; test: Stacking of dolastatin-induced tubulin rings by TAT; settings: Figures S3D, S3E
# [10] = tested on: microtubules; test: Microtubule acetylation assay; format: biochemical; settings: bulk measurements
# [11] = tested on: microtubules and tubulin; test: Acetylation activity of TAT mutants with microtubules and tubulin; format: biochemical; settings: Figure 2C
# [12] = tested on: S. cerevisiae microtubules; test: Single-molecule TIRF of TAT-GFP on S. cerevisiae microtubules; format: binding, Saccharomyces cerevisiae; settings: purified S. cerevisiae microtubules and engineered with human C-terminal tails
# [13] = tested on: tubulin; test: Activity of bead-coupled biotinylated TAT with tubulin; format: biochemical; settings: 1 µm streptavidin beads; Figure 6A
# Outline: (§1)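 Biotinylated TAT was either immobilized on 1 µm diameter streptavidin beads or left free in solution. Each form was reacted with tubulin or with microtubules. Activity was normalized to the free enzyme. About 15% unpolymerized tubulin was present in the microtubule reactions.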
# [14] = tested on: microtubules; test: Activity of bead-coupled biotinylated TAT with microtubules; format: biochemical; settings: 1 µm streptavidin beads; Figure 6A
# Outline: as §1
molecule,measurement,setting,value
doublecortin: microtubule binding protein covering the fenestration at the vertices between four tubulin dimers (protein) MELDFGHFDERDKTSRNMRGSRMNGLPSPTHSAHCSFYRTRTLQALSNEKKAKKVRFYRNGDRYFKGIVYAVSSDRFRSFDALLADLTRSLSDNINLPQGVRYIYTIDGSRKIGSMDELEEGESYVCSSDNFFKKVEYTKNVNPNWSVNVKTSANMKAPQSLASSNSAQARENKDFVRPKLVTIIRSGVKPRKAVRVLLNKKTAHSFEQVLTDITEAIKLETGVVKKLYTLDGKQVTCLHDFFGDDDVFIACGPEKFRYAQDDFSLDENECRVMKGNPSATAGPKASPTPQKTSAKSPGPMRRSKSPADSGNDQDANGTSSSQLSTPKSKQSPISTPTSPGSLRKHKDLYLPLSLDDSDSLGDSM,Effect on microtubule acetylation by TAT,[1]; Figure 5F,no effect
same,Effect on TAT-GFP microtubule scanning,[2]; Figure 5F,no effect
"TAT: Homo sapiens TAT (1–196) expressed in Escherichia coli as a GST-fusion (protein, left off: GST, end not stated, state not stated) MEFPFDVDALFPERITVLDQHLRPPARRPGTTTPARVDLQQQIMTIIDELGKASAKAQNLSAPITSASRMQSNRHVVYILKDSSARPAGKGAIIGFIKVGYKKLFVLDDREAHNEVEPLCILDFYIHESVQRHGHGRELFQYMLQKERVEPHQLAIDRPSQKLLKFLNKHYNLETTVPQVNNFVIFEGFFAHQHRP",Distribution of acetylation along microtubule,[3],acetylates along the entire microtubule without a preference for ends
same,Km,[4],~32 µM
same,Kd,[5],~44 µM
same,Stable complex formation with unpolymerized tubulin,[6],undetectable
same,Acetylation of unmodified microtubules vs brain microtubules,[1]; Figures S5G and S5H,as effectively as brain microtubules
same,Microtubule acetylation after removal of C-terminal tails,"[1]; subtilisin microtubules, Figure 5F",unaffected by removal of the C-terminal tails
same,TAT activity with microtubules vs unpolymerized tubulin,[7],largest activity enhancement over unpolymerized tubulin is seen with microtubules
same,Catalytic rate with tubulin,[8],0.4 h⁻¹
same,Stacking of dolastatin-induced tubulin rings,[9],promotes stacking of dolastatin-induced tubulin rings in a dose-dependent manner
same,Acetylation rate with microtubules,[10],~1.6 h⁻¹
same,"Total microtubule length scanned, subtilisin-treated vs untreated microtubules","[2]; 50 microtubules, Figure 5F",covers the same total microtubule length
same,"Interaction time (τ), labeled spastin","[2]; microtubules coated with DyLight 550 labeled spastin, ATPγS",1.5 s
same,Average microtubule length scanned,"[2]; undecorated microtubules, Figure S5B",2.9 µm
same,Maximum scan excursion,"[2]; undecorated microtubules, excursions up to, Figure S5B",up to 10.4 µm
kinesin: motor domain of kinesin-5 (protein) MASQPNSSAKKKEEKGKNIQVVVRCRPFNLAERKASAHSIVECDPVRKEVSVRTGGLADKSSRKTYTFDMVFGASTKQIDVYRSVVCPILDEVIMGYNCTIFAYGQTGTGKTFTMEGERSPNEEYTWEEDPLAGIIPRTLHQIFEKLTDNGTEFSVKVSLLEIYNEELFDLLNPSSDVSERLQMFDDPRNKRGVIIKGLEEITVHNKDEVYQILEKGAAKRTTAATLMNAYSSRSHSVFSVTIHMKETTIDGEELVKIGKLNLVDLAGSENIGRSGAVDKRAREAGNINQSLLTLGRVITALVERTPHVPYRESKLTRILQDSLGGRTRTSIIATISPASLNLEETLSTLEYAHRAKNILNKPEVNQKLTKKALIKEYTEEIERLKRDLAAAREKNGVYISEENFRVMSGKLTVQEEQIVELIEKIGAVEEELNRVTELFMDNKNELDQCKSDLQNKTQELETTQKHLQETKLQLVKEEYITSALESTEEKLHDAASKLLNTVEETTKDVSGLHSKLDRKKAVDQHNAEAQDIFGKNLNSLFNNMEELIKDGSSKQKAMLEVHKTLFGNLLSSSVSALDTITTVALGSLTSIPENVSTHVSQIFNMILKEQSLAAESKTVLQELINVLKTDLLSSLEMILSPTVVSILKINSQLKHIFKTSLTVADKIEDQKKELDGFLSILCNNLHELQENTICSLVESQKQCGNLTEDLKTIKQTHSQELCKLMNLWTERFCALEEKCENIQKPLSSVQENIQQKSKDIVNKMTFHSQKFCADSDGFSQELRNFNQEGTKLVEESVKHSDKLNGNLEKISQETEQRCESLNTRTVYFSEQWVSSLNEREQELHNLLEVVSQCCEASSSDITEKSDGRKAAHEKQHNIFLDQMTIDEDKLIAQNLELNETIKIGLTKLNCFLEQDLKLDIPTGTTPQRKSYLYPSTLVRTEPREHLLDQLKRKQPELLMMLNCSENNKEETIPDVDVEEAVLGQYTEEPLSQEPSVDAGVDCSSIGGVPFFQHKKSHGKDKENRGINTLERSKVEETTEHLVTKSRLPLRAQINL,Effect on microtubule acetylation by TAT,[1]; Figure 5F,no effect
same,Effect on TAT-GFP microtubule scanning,[2]; Figure 5F,no effect
F105A TAT mutant: F105A TAT mutant defective in acetylation (protein) MEFPFDVDALFPERITVLDQHLRPPARRPGTTTPARVDLQQQIMTIIDELGKASAKAQNLSAPITSASRMQSNRHVVYILKDSSARPAGKGAIIGFIKVGYKKLAVLDDREAHNEVEPLCILDFYIHESVQRHGHGRELFQYMLQKERVEPHQLAIDRPSQKLLKFLNKHYNLETTVPQVNNFVIFEGFFAHQHRPPAPSLRATRHSRAAAVDPTPAAPARKLPPKRAEGDIKPYSSSDREFLKVAVEPPWPLNRAPRRATPPAHPPPRSSSLGNSPERGPLRPFVPEQELLRSLRLCPPHPTARLLLAADPGGSPAQRRRTRGTPPGLVAQSCCYSRHGGVNSSSPNTGNQDSKQGEQETKNRSASEEQALSQDGSGEKPMHTAPPQAPAPPAQSWTVGGDILNARFIRNLQERRSTRPW,Stacking of dolastatin-induced tubulin rings,[9],impaired in stack formation
same,Effect of mutation on TAT activity,[11]; N≥3,defective in acetylation
same,Effect of mutation on TAT activity,"[11]; N≥3, listed as Phe105",severely impairs enzyme activity with both tubulin and microtubules
"TAT-GFP: purified TAT-GFP for single-molecule TIRF microscopy (protein, left off: GFP, end not stated, kept) MEFPFDVDALFPERITVLDQHLRPPARRPGTTTPARVDLQQQIMTIIDELGKASAKAQNLSAPITSASRMQSNRHVVYILKDSSARPAGKGAIIGFIKVGYKKLFVLDDREAHNEVEPLCILDFYIHESVQRHGHGRELFQYMLQKERVEPHQLAIDRPSQKLLKFLNKHYNLETTVPQVNNFVIFEGFFAHQHRPPAPSLRATRHSRAAAVDPTPAAPARKLPPKRAEGDIKPYSSSDREFLKVAVEPPWPLNRAPRRATPPAHPPPRSSSLGNSPERGPLRPFVPEQELLRSLRLCPPHPTARLLLAADPGGSPAQRRRTRGTPPGLVAQSCCYSRHGGVNSSSPNTGNQDSKQGEQETKNRSASEEQALSQDGSGEKPMHTAPPQAPAPPAQSWTVGGDILNARFIRNLQERRSTRPW",Scanning on S. cerevisiae microtubules,[12],do not observe TAT-GFP scanning
same,Activity of GFP fusion vs untagged protein,[1]; Figure S5,comparable to that of the untagged protein
same,"Interaction time (τ), doublecortin",[2]; microtubules with saturating doublecortin,1.4 s
same,1D diffusion coefficient on microtubules,"[2]; undecorated microtubules, MSD fit, 100 ms frames, mean, legend: fit",0.27 µm^2/s and 0.27 ± 0.01 µm^2/s
same,Scan starting position,"[2]; undecorated microtubules, N=163, Figure 5D","randomly distributed on the microtubule, showing no bias for ends"
same,Interaction time (τ) on microtubules,"[2]; undecorated microtubules, exponential fit corrected for photobleaching, N=269",1.5 s and 1.5 ± 0.3 s
"bead-coupled TAT: C-terminally biotinylated TAT construct coupled to streptavidin beads 1 µm in diameter (protein, UniProt Q5SQI0 1-421, looked up, C-terminal biotin, streptavidin beads) Alpha-tubulin …: MEFPFDVDALFPERITVLDQHLRPPARRPGTTTPARVDLQQQIMTIIDELGKASAKAQNLSAPITSASRMQSNRHVVYILKDSSARPAGKGAIIGFIKVGYKKLFVLDDREAHNEVEPLCILDFYIHESVQRHGHGRELFQYMLQKERVEPHQLAIDRPSQKLLKFLNKHYNLETTVPQVNNFVIFEGFFAHQHRPPAPSLRATRHSRAAAVDPTPAAPARKLPPKRAEGDIKPYSSSDREFLKVAVEPPWPLNRAPRRATPPAHPPPRSSSLGNSPERGPLRPFVPEQELLRSLRLCPPHPTARLLLAADPGGSPAQRRRTRGTPPGLVAQSCCYSRHGGVNSSSPNTGNQDSKQGEQETKNRSASEEQALSQDGSGEKPMHTAPPQAPAPPAQSWTVGGDILNARFIRNLQERRSTRPW",Activity with tubulin when bead-coupled,[13],retained activity with tubulin
same,Reduction of activity with microtubules on bead coupling,[14],~89%
